Candida biofilm = kills Candida albicans biofilms | actives 0.14% (n = 85,000) | C. albicans biofilm + clotrimazole, Alamar Blue | inhibition, % at 6 µM;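 active = inhibition above 20%; inactive = inhibition below 20%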;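 also: preformed 24 hr biofilms exposed to compound for 48 hr; 0% = biofilm without compound and 100% = blank killed by clotrimazole plus chlorhexidine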
Fibroblast inh = blocks proliferation of human lung fibroblasts | LL 47 human lung fibroblast viability, ATP luminescence; stronger effect = lower value | viability, % at 10 µM | actives 1.1% (n = 85,000);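 active = viability at or below 50% in the single dose screen; inactive = viability above 50%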;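 also: compound exposure lasted 72 h before the ATP readout; 100% = median luminescence of untreated cell-only wells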
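Material: Human LL 47 lung fibroblast cells | Input: 1,150 cells/well | Buffer or medium: IMEM plus 15% FBS | Compound dosing: 0.1% DMSO in all compound wells | Times: Overnight cell rest, 72 h compound treatment at 37 °C | Signal: CellTiter-Glo luminescence measuring cellular ATP | Measure: % viability versus median cells-only luminescence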
HCT116 PTEN-null = growth suppressors of cells with PTEN tumor suppressor deletion; HCT116 PTEN-null viability, CellTiter-Glo, 60 h; stronger effect = lower value; viability, % at 10 µM; actives 1.2% (n = 140,000); AID 827;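 active = viability at or below a set limit, 4 SD under the median of all tested compounds, cut at about 3.7% in these data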;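 also: PTEN knockout HCT116 line with beta catenin targeted HCT116 as companion control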
bCat KO growth = beta-catenin-lacking colon tumor cell growth suppression | HCT116 beta-catenin knockout viability, CellTiter-Glo, 60 h; stronger effect = lower value | actives 1.5% (n = 140,000) | viability, % at 10 µM;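 active = viability at or under a set limit, the compound median less 4 SD, cut at about 6% in these data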;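 also: 0% = Hyamine 1622 control at 20 µM and 100% = untreated cell control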
HUVEC inhibit = inhibitors of human endothelial cell proliferation. actives 1.1% (n = 86,000). HUVEC proliferation, CellTiter-Glo luminescence, 72 h; stronger effect = lower value. viability, % at 10 µM (by protocol);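 active = viability at or below 30%; inactive = viability above 30%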;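 also: 100% = median luminescence of DMSO-only cell control wells on each plate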
H69AR growth 86K = blocks growth of human H69AR lung tumor cells. H69AR lung tumor viability, ATP luminescence, 72 h; stronger effect = lower value. viability, % at 10 µM. actives 6% (n = 85,000);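 active = viability at or below 40%; inactive = viability above 40%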;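 also: multidrug resistant small cell line overexpressing MRP-1 efflux transporter; 100% = mean luminescence of untreated control wells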
* = called active by the depositor; · = no result given. The sample as a whole holds a higher share of hits than the screen did.

SMILES	Candida biofilm	Fibroblast inh	HCT116 PTEN-null	bCat KO growth	HUVEC inhibit	H69AR growth 86K
COCCn1c(=NC(=O)CSCC(=O)Nc2cc(C)on2)sc2cc(C(=O)OC)ccc21	·	·	0.5*	80.0	·	·
CC(=O)Nc1ccc(N2C(C(C)=O)=NN(c3ccc(Cl)cc3)C2c2sccc2C)cc1 (stereo not given)	-3.5	93.8	90.4	84.8	53.8	37.6*
COc1ccccc1Oc1nc2c(c(=O)n(Cc3ccccc3F)c(=O)n2C)n1C	5.6	93.7	101.7	98.0	91.0	39.8*
C=CCOc1ccc(Br)cc1CNCCCN1CCOCC1	·	·	80.9	75.4	·	·
CCC(=O)Nc1nc(=S)ss1	-4.3	100.6	105.5	91.1	88.1	88.1
COc1ccc(/C=N/N2CCOCC2)cc1COc1ccc(Cl)cc1	·	·	43.1	39.7	·	·
CCNc1nc(NCC)n2c(SC(C(=O)Nc3cc(Cl)cc(Cl)c3)c3ccccc3)nnc2n1 (stereo not given)	·	·	1.2*	1.2*	·	·
Cc1nn(-c2ccccc2)c(C)c1/C=N\NS(=O)(=O)c1ccc(Cl)cc1	·	·	113.3	98.1	·	·
Cc1cc(C(=O)N/N=C/c2cc([N+](=O)[O-])ccc2O)c2ccccc2n1	·	·	3.0*	8.6	·	·
CSc1nnc(-c2sc3cc(Cl)ccc3c2Cl)n1C	-2.3	92.9	73.8	63.6	62.2	26.7*
O=C(c1ccccc1-c1ccccc1)N1CCN(c2ccccn2)CC1	6.8	53.3	30.9	15.5	56.0	19.2*
Cc1cc(N)n2ncc(-c3ccccc3)c2n1	5.2	95.3	102.3	89.8	95.2	71.6
CCOC(=O)c1c(CN2CCN(C)CC2)n(C)c2cc(Br)c(OC)cc12	7.5	71.0	77.4	82.1	33.1	7.3*
O=C(N/N=C/c1cccc([N+](=O)[O-])c1)c1cc2ccccc2o1	·	·	2.2*	3.8*	·	·
O=C1CN(Cc2ccccc2)C(=NCc2ccco2)S1	9.5	93.9	71.4	74.5	96.6	93.2
O=C(O)c1cc(Cl)c(Cl)cc1C(=O)Nc1cccc2cccnc12	·	·	89.5	88.3	·	·
Cc1c(CN(C)C)c2c(n1Cc1ccccc1)C(=O)c1ccc(Br)cc1-2	4.4	45.9*	8.5	10.3	22.4*	5.5*
Cn1c(=O)c2c(ncn2CC(=O)N/N=C/C=C/c2ccccc2)n(C)c1=O	·	·	82.7	85.0	·	·
Cc1ccc(NC(=O)c2ccc(NCc3ccco3)c([N+](=O)[O-])c2)cc1Cl	·	·	87.8	84.8	·	·
COc1ccc(OC)c(C2CC(=O)c3c([nH]c(C(=O)OCC4CCCO4)c3C)C2)c1 (stereo not given)	·	·	33.9	32.5	·	·
CC(C)CNC(=O)c1c(N)n(/N=C/c2cccnc2)c2nc3ccccc3nc12	-2.0	100.4	·	·	66.9	45.8
Cc1cc(C)n(-c2nc(N(c3ccccc3)c3ccccc3)nc(-n3nc(C)cc3C)n2)n1	3.4	38.1*	19.0	21.2	37.4	11.7*
COc1ccccc1-c1c(C)nn2c(C)cc(C)nc12	0.8	97.9	93.3	79.1	95.7	103.2
COc1ccc(CCNC(=O)c2ccc(=O)[nH]n2)cc1OC	5.4	96.0	112.9	101.9	95.9	89.1
COC(=O)[C@@]1(Cc2ccc(F)cc2)[C@H]2c3cc(C(=O)N(C)C)n(Cc4c(CO)[nH]cc(C)c4=O)c3C[C@H]2CN1C(=O)c1ccccc1	·	·	86.8	87.4	·	·
SMILES	Candida biofilm	Fibroblast inh	HCT116 PTEN-null	bCat KO growth	HUVEC inhibit	H69AR growth 86K
CC(=O)Nc1ccc(N=Nc2ccc(O)cc2)cc1	·	·	85.2	88.6	·	·
N#Cc1c(NC(=O)CSc2ncccn2)oc(-c2ccccc2)c1-c1ccccc1	4.4	93.3	·	·	82.9	105.5
COc1ccc(-c2[nH]ncc2Oc2ccccc2OC)c(O)c1	2.0	100.7	91.3	81.9	97.9	38.6*
CCC(Sc1nc2cc3c(cc2c(=O)n1Cc1ccco1)OCO3)C(=O)Nc1cccc(OC)c1 (stereo not given)	3.2	35.7*	1.7*	1.7*	4.1*	10.8*
C=CCn1c(=O)/c(=C2/SC(C)=C(C)N2CC)s/c1=C1/C(=O)N(C)C(=S)N1c1ccccc1	6.2	98.1	·	·	89.1	65.0
Cc1ccc(Oc2nccc(-c3ccc(Cl)cc3)n2)cc1	·	·	81.3	89.1	·	·
CC(C)Oc1ccc(/C=N/NC(=O)C(CSCc2ccccc2)NC(=O)c2ccc([N+](=O)[O-])cc2)cc1 (stereo not given)	16.1	66.0	36.0	71.3	67.4	28.4*
CCOc1ccc2nc(Cl)c(/C=C/C(=O)c3ccco3)cc2c1	7.1	93.0	5.8	14.4	77.4	8.9*
CC(=O)c1cnc2c(-c3ccc(Cl)cc3)c(C)nn2c1C	4.0	82.7	83.3	83.2	27.8*	84.4
CCCCCOc1ccc(Br)cc1CSC(=N)N	·	·	0.8*	1.3*	·	·
CCOc1ccc2nc(NC(=O)Nc3cccs3)sc2c1	-2.0	89.2	82.1	86.5	60.2	35.2*
CCOCCn1c(N2CCN(c3ccccc3)CC2)nc2c1c(=O)n(C)c(=O)n2C	8.6	100.9	97.2	97.3	103.7	99.8
O=C(Nc1cc2nn(-c3ccccc3)nc2cc1Cl)c1ccco1	-3.7	96.7	3.4*	1.7*	54.4	42.1
Cc1ccc(C)c(NC(=O)c2nnn(Cc3ccccc3C)c2N)c1	-3.9	95.9	76.9	90.1	90.0	92.0
COc1ccc(NC(=O)CSc2nnc(NC(=O)c3ccc(S(=O)(=O)N4CCOCC4)cc3)s2)cc1	·	·	87.4	89.6	·	·
CCOC(=O)N1CCC(Nc2c(-c3ccc(C)c(C)c3)c(=O)c2=O)CC1	2.2	100.3	94.2	102.0	93.6	33.5*
COc1ccccc1OCC(=O)N/N=C/C=C/c1ccc([N+](=O)[O-])o1	·	·	2.6*	3.2*	·	·
COc1ccc(C(C)=O)cc1CSc1nc2ccccc2o1	6.8	95.0	1.0*	1.1*	90.1	90.1
Clc1ccc(-n2ncc3c(NCc4cccs4)ncnc32)cc1	-2.0	34.0*	83.2	78.8	87.3	40.9
CN(C)CCCNC(=S)N1CCn2c(nc3ccccc32)C1	·	·	98.3	85.0	·	·
COc1ccc(C2=NOC(C(=O)NCc3cccs3)C2)cc1 (stereo not given)	-1.4	96.2	104.9	95.1	54.1	72.2
O=C1C2CCCN2C(c2ccc(Cl)cc2)N1c1nccs1 (stereo not given)	2.1	97.9	94.0	90.9	94.3	117.0
CCCCS(=O)(=O)Nc1ccc(C)cn1	·	·	93.8	96.2	·	·
CC1(C)CC1C(=O)Nc1ccc([N+](=O)[O-])cc1Br (stereo not given)	·	·	81.2	91.3	·	·
C=CCNc1nc(N)c(C(=O)c2ccc3c(c2)OCO3)s1	9.7	94.8	67.6	77.8	101.6	28.6*
CCOC(=O)C1=C(N)Oc2c(c(=O)[nH]c3ccccc23)C1c1ccccc1 (stereo not given)	5.0	97.5	15.5	33.2	59.4	13.2*
